From article PMC6977340 (Clinical Pharmacology and Therapeutics, 2019)
In brackets after ≈: the same amount, converted by molar mass.

Experiments:
CSF Aβ40 [1] = conditions: multiple-ascending doses over 28 days, healthy subjects ref 32; cited from earlier work
Aβ37 = conditions: cited from earlier work
Aβ42 = conditions: cited from earlier work
Aβ38 = conditions: cited from earlier work
CSF Aβ40 [2] = assay: PK/PD indirect-response model, CSF Aβ40; type: in vivo, human
Procedure, shortened: (§1)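 Population PK/PD fit in NONMEM (FOCE with interaction) for healthy adults. Inputs: serial CSF via lumbar catheter, 2 h predose to 36 h after one fasted oral 150 or 300 mg dose; single lumbar punctures at baseline and day 14 in 40–360 mg q.d. cohorts. Fixed two-compartment PK gave individual plasma concentrations. Indirect-response model: sigmoid inhibition (Aβ40/42) or stimulation (Aβ37/38) of production, with kout turnover. Fixed placebo-drift terms.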

[3] = Plasma pharmacokinetics, B7991001 single-ascending dose incl. food effect; type: in vivo, human; conditions: 120 mg fed vs fasted
plasma Aβ = assay: Plasma Aβ levels after single doses; type: in vivo, human; conditions: following single doses
[4] = Safety/tolerability, B7991002 multiple-ascending dose study; type: in vivo, human; conditions: doses up to 360 mg q.d. for up to 14 days, healthy young and elderly subjects
Procedure, shortened: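 Healthy subjects aged 18–55 and elderly subjects aged 65–85 took oral doses once daily for 14 days, with about 10 per cohort and placebo control. Dosing was fasted on days 1, 7 and 14, otherwise >1 h from breakfast. Investigators recorded adverse events with severity and causality, plus laboratory tests, physical examinations, ECG monitoring and vital signs.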

CSF Aβ42 = assay: PK/PD indirect-response model, CSF Aβ42; type: in vivo, human
Procedure, shortened: as §1

[5] = test system: Aβ42, Aβ40, Aβ37 and Aβ38; conditions: cited from earlier work
CSF Aβ38 = assay: PK/PD indirect-response model, CSF Aβ38; type: in vivo, human
Procedure, shortened: as §1

[6] = Plasma and CSF pharmacokinetics, B7991002 multiple dose; type: in vivo, human; conditions: for PF-06648671 concentration in CSF, mean: day 14, nonelderly
[7] = test system: Aβ42 within the brain and CSF; conditions: acute oral administration ref 36; cited from earlier work
Notch = conditions: cell-based assays ref 36; cited from earlier work
CSF Aβ37 = assay: PK/PD indirect-response model, CSF Aβ37; type: in vivo, human
Procedure, shortened: as §1

[8] = multiple-ascending doses over 28 days, healthy subjects ref 32
[9] = single dosing, healthy subjects ref 33

CNc1nc(Nc2ccc(-n3cnc(C)n3)c(OC)c2)nc2c1CC[C@H]2c1ccc(F)cc1 [BMS‐932481]
Decrease in CSF Aβ40 (CSF Aβ40 [1]): ≤ 74% | Increase in CSF Aβ37 (Aβ37; [8]): up to 545% | Increase in Aβ37 (Aβ37; [9]): up to 12 fold | Decrease in CSF Aβ42 (Aβ42; [8]): up to 77% | Decrease in Aβ42 (Aβ42; [9]): up to 50% | Increase in CSF Aβ38 (Aβ38; [8]): ≤ 69% | Increase in Aβ38 (Aβ38; [9]): ≤ 2 fold

COc1nc(/C=C/c2nc3n(n2)CCC[C@H]3c2ccccc2C(F)(F)F)ccc1-n1cnc(C)c1 [E2212]
Decrease in Aβ42 AUC0–24 hours values (Aβ42; single-ascending doses ref 35): up to 44.1%

Cc1cn(-c2ccc3n(c2=O)CCN([C@@H](C)[C@@H]2CC[C@H](c4cc(F)c(Cl)cc4C(F)(F)F)O2)C3=O)cn1 [PF-06648671, 2‐[(1S)‐1‐{(2S,5R)‐5‐[4‐chloro‐5‐fluoro‐2‐(trifluoromethyl)phenyl]tetrahydrofuran‐2‐yl}ethyl]‐7‐(4‐methyl‐1H‐imidazol‐1‐yl)‐3,4‐dihydro‐2H‐pyrido[1,2‐a]pyrazine‐1,6‐dione]
IC50 (CSF Aβ40 [2]; Homo sapiens, read-out: IC50, plasma concentration at half Imax, Aβ40): 1.23 µg/mL (≈ 2.28 µM) | Imax, maximum inhibition achievable, Aβ40 (CSF Aβ40 [2]; PK/PD model estimate): 0.725 | k out, first-order turnover constant of Aβ40 (CSF Aβ40 [2]; PK/PD model estimate): 0.0835 h⁻¹ | Dose predicted to achieve an average 50% reduction in CSF Aβ40 (CSF Aβ40 [2]; steady state, PK/PD model): 250 mg q.d. | Delay of median Tmax with food [3]: 3 h | Rebound effect of plasma Aβ levels over baseline (plasma Aβ): no rebound effect of plasma Aβ levels over baseline was observed | Safety profile [4]: good safety profile | Predicted reduction in CSF Aβ42 levels (CSF Aβ42; 75 mg): 50% | Predicted reduction in CSF Aβ42 levels (CSF Aβ42; 300 mg): 65% | IC50 (CSF Aβ42; Homo sapiens, read-out: IC50, plasma concentration at half Imax, Aβ42): 0.421 µg/mL (≈ 0.781 µM) | Imax, maximum inhibition achievable, Aβ42 (CSF Aβ42; PK/PD model estimate): 0.744 | k out, first-order turnover constant of Aβ42 (CSF Aβ42; PK/PD model estimate): 0.121 h⁻¹ | Dose predicted to achieve an average 50% reduction in CSF Aβ42 (CSF Aβ42; steady state, PK/PD model): 75 mg q.d. | Effect on Aβ species in cell-based assays [5]: reduced Aβ42 and Aβ40, with concomitant increases in Aβ37 and Aβ38 | EC50 (CSF Aβ38; Homo sapiens, read-out: EC50, plasma concentration at half Emax, Aβ38): 1.77 µg/mL (≈ 3.28 µM) | k out, first-order turnover constant of Aβ38 (CSF Aβ38; PK/PD model estimate): 0.144 h⁻¹ | Emax, maximum response achievable, Aβ38 (CSF Aβ38; PK/PD model estimate, large uncertainty): 0.869 | PF-06648671 concentration in CSF, mean ([6]; 40 mg q.d., CV 81%): 3.49 ng/mL | PF-06648671 concentration in CSF, mean ([6]; 360 mg q.d., CV 31%): 27.85 ng/mL | CSF penetration ([6]; CSF:plasma ratio at day 14 about equal to unbound fraction): excellent CSF penetration | Effect on Aβ42 in animals [7]: reduced Aβ42 within the brain and CSF | Effect on cleavage of Notch or other substrates (Notch): without inhibiting the cleavage of Notch or other substrates | EC50 (CSF Aβ37; Homo sapiens, read-out: EC50, plasma concentration at half Emax, Aβ37): 1.28 µg/mL (≈ 2.38 µM) | Emax, maximum response achievable, Aβ37 (CSF Aβ37; PK/PD model estimate): 5.63 | k out, first-order turnover constant of Aβ37 (CSF Aβ37; PK/PD model estimate): 0.0964 h⁻¹ | Predicted increase in CSF Aβ37 (CSF Aβ37; steady state, within simulated dose ranges): ≤ 500%
